The source of these data is ChEMBL document CHEMBL4609987, “Structure-activity relationship study of the pyridine moiety of isothiazolo[4,3-b]pyridines as antiviral agents targeting cyclin G-associated kinase” (Bioorg Med Chem, 2020).

Data set [1] addresses T1, Cyclin-G-associated kinase (Homo sapiens, UniProt O14976).
T1 sequence (O14976 whole entry): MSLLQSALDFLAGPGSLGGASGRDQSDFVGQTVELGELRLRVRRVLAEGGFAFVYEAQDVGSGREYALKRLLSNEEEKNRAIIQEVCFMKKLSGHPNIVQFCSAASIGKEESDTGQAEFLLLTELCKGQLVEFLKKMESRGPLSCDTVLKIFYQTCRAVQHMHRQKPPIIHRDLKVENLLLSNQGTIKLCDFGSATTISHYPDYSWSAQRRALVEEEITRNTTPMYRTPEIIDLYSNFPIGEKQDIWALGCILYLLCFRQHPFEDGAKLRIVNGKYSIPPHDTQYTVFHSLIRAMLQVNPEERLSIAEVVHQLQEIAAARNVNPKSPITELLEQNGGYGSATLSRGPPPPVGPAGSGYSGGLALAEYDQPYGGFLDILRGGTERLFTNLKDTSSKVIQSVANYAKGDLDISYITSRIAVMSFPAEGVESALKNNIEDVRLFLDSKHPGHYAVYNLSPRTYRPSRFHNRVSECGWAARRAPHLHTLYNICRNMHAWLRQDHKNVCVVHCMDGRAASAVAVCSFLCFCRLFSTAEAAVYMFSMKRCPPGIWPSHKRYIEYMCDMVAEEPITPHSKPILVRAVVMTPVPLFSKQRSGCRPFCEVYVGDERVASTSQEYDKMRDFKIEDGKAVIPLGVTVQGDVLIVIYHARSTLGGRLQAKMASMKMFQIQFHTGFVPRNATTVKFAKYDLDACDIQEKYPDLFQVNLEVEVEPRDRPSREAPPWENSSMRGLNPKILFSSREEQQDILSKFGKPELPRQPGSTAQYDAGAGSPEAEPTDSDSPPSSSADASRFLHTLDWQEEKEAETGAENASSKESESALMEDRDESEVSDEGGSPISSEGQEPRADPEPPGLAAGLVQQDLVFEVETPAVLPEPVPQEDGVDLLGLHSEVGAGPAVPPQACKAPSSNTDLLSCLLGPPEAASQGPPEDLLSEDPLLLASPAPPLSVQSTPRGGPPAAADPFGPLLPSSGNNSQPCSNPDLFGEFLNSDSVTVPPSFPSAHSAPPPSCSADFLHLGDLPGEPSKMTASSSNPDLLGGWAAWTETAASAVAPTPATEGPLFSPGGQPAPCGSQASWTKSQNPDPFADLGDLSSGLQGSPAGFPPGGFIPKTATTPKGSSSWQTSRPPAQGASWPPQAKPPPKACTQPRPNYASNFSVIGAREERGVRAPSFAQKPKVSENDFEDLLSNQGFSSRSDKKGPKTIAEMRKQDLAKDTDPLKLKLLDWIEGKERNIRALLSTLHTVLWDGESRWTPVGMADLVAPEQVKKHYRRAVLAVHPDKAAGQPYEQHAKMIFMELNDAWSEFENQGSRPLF
The data set can be described thus: Inhibition of tracer 222 binding to recombinant human GST-tagged GAK (1 to 329 residues) expressed in insect cells incubated for 1 hr by Lanthascreen assay. For orientation: TR-FRET usually uses a lanthanide donor and a delayed reading to cut background.

In data set [2] the test system is dengue virus type 2. The data set can be described thus: Antiviral activity against Dengue virus 2 infected in human HuH7 cells incubated for 48 hrs by luciferase reporter gene assay. Conditions: Huh-7, 48 h. Background: Reporter assays use an easily measured gene product as a stand-in for the process of interest.
Data set [3] can be described thus: Cytotoxicity against human HuH7 cells assessed as reduction in cell viability incubated for 48 hrs by alamar blue reagent based cell viability assay. Also on record: species or system Huh-7. Summed up: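 Run in parallel on the same DENV2-infected Huh7 cultures (MOI 0.05, 4 h infection). Viability measured with AlamarBlue per the manufacturer's protocol, with fluorescence detected at 560 nm. CC50 calculated as the half-maximal cytotoxic concentration.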
A general note: Resazurin is reduced to fluorescent resorufin, in cell work by metabolically active cells.

With `C[C@@H]1CN(c2snc3ccc(-c4ccc(C(F)(F)F)cc4)nc23)C[C@H](C)O1`, in data set [1], the IC50 is over 0.37 µM.

Take `COc1ccc(-c2cnc3c(N4C[C@@H](C)O[C@@H](C)C4)snc3c2)cn1`: the IC50 in data set [1] was over 3.33 µM.

Consider `C[C@@H]1CN(c2snc3cc(C#Cc4ccccc4)cnc23)C[C@H](C)O1`, for which, in data set [1], the IC50 was over 10 µM.

Turning to `COc1cc(-c2cnc3c(N4C[C@@H](C)O[C@@H](C)C4)snc3c2)ccc1C(=O)NCc1ccccc1`, a half-maximal effect in data set [2] (EC50) was put at 5.83 µM. For the same compound, the 50% cytotoxic concentration (CC50) at 48 h in data set [3] is over 10 µM.

On to `COc1cc(-c2cnc3c(N4C[C@@H](C)O[C@@H](C)C4)snc3c2)ccc1C(N)=O`, for which the EC50 in data set [2] stood at 10.1 µM. In addition, the CC50 at 48 h in data set [3] was over 10 µM.

With `C[C@@H]1CN(c2snc3cc(/C=C/c4ccccc4)cnc23)C[C@H](C)O1`, the IC50 in data set [1] is over 3.33 µM.

`COc1cc(-c2cnc3c(N4C[C@@H](C)O[C@@H](C)C4)snc3c2)ccc1C(=O)O` returned an EC50 in data set [2] of over 10 µM. Besides, in data set [3], the CC50 at 48 h was over 10 µM.

Take `COc1cc(-c2cnc3c(N4C[C@@H](C)O[C@@H](C)C4)snc3c2)ccc1N`: the IC50 in data set [1] is 0.0394 µM. In data set [2], this compound registered an EC50 of 0.82 µM. For the same compound, the CC50 at 48 h in data set [3] was over 25 µM.

Regarding `COc1ccc(-c2ccc3nsc(N4C[C@@H](C)O[C@@H](C)C4)c3n2)cc1OC`, the midpoint of the response in data set [2], the EC50, lay at 1.05 µM. The CC50 at 48 h in data set [3] was over 10 µM.

As to `COc1cc(-c2cnc3c(N4C[C@@H](C)O[C@@H](C)C4)snc3c2)ccc1C(=O)Nc1ccccc1`, the IC50 in data set [1] was over 0.37 µM.

Consider `COc1cc(-c2cnc3c(N4C[C@@H](C)O[C@@H](C)C4)snc3c2)cc(OC)c1OC`, for which the EC50 in data set [2] was 2.79 µM. Further, the CC50 at 48 h in data set [3] is over 10 µM.

Regarding `C#Cc1cccc(Nc2ncnc3cc(OCCOC)c(OCCOC)cc23)c1` [ERLOTINIB], the response in data set [2] was half-maximal at 1.22 µM (EC50). Moreover, the CC50 at 48 h in data set [3] is over 10 µM.

Turning to `COc1cc(-c2cnc3c(N4C[C@@H](C)O[C@@H](C)C4)snc3c2)ccc1C(=O)N1CCCC1`, in data set [2], a half-maximal response (EC50) required 8.85 µM. The CC50 at 48 h in data set [3] was over 10 µM.

As for `COc1cccc(-c2ccc3nsc(N4C[C@@H](C)O[C@@H](C)C4)c3n2)c1`, the EC50 in data set [2] is over 10 µM. In data set [3], the CC50 at 48 h is over 10 µM.

What is called IC50 is the point on the concentration scale where inhibition reaches its midpoint. One may read the EC50 as the concentration at which the effect is half-maximal. The low end stands for greater potency, the high end for weaker potency. The CC50 is the concentration giving 50% cytotoxicity.
